An excerpt weighted towards active compounds, which were near 3.5% of everything screened.
MrgX1 allo act: human MrgX1 positive allosteric modulation, primary screen. Q96LB2. MrgX1-HEK293, Fluo-4 calcium flux, FDSS; active compounds read high. B-score at 10 µM. hit rate 0.63% among 310,000. AID 588675;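 active = plate-corrected calcium response at least 3 library SD above typical, normal starting fluorescence, not activating the receptor alone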;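 also: compound read alongside a low EC10 to EC30 dose of BAM8-22 agonist; peak minus trough fluorescence over baseline measured at the second addition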
Target sequence (Q96LB2 whole entry, looked up): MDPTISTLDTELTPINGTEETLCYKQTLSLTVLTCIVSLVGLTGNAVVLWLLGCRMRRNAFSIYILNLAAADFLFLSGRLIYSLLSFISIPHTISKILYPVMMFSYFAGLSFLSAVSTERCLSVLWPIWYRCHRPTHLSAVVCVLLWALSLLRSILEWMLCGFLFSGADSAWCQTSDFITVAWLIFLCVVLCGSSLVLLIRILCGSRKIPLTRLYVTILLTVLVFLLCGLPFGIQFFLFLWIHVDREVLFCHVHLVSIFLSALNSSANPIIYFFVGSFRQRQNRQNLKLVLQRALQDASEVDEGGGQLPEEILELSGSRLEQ
MrgX1 agonist: activates human MrgX1 receptor signaling; Q96LB2; MrgX1-HEK293 cells, Fluo-4 calcium fluorescence, agonist mode; active compounds read high; B-score at 10 µM; hit rate 0.44% among 310,000; AID 588627;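 active = calcium response B-score plate-corrected fluorescence ratio at least 3 library SD, with starting fluorescence B-score inside 5 SD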
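times = overnight plating, then 30 min 37 °C plus 30 min room-temperature dye loading | assay system = stable human MrgX1 HEK293 cell line | input = fifteen thousand cells per well | signal = kinetic calcium dye fluorescence, Fluo-4 NW | dosing = compound delivered in addition one of three | read-out = B-scored fluorescence response ratio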
RGS4 pot: potentiators or activators of RGS4; hit rate 0.92% among 310,000; HEK293 M3R/inducible RGS4, carbachol calcium flux Fluo4; active compounds read low; B-score at 10 µM;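 active = B-score of the integrated calcium signal more than 4 SD below the library mean, with starting fluorescence not abnormally high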;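 also: negative B-score means reduced calcium response which marks RGS4 activation or potentiation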
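test system = HEK293 cells with stable M3R and inducible RGS4 | schedule = recording 10 s baseline at 1 Hz, 100 s post-agonist | technique = Fluo4-AM (2 µM) calcium-flux fluorescence, kinetic read | measure = Agonist-evoked peak-minus-minimum fluorescence over baseline, integrated ratio, B score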
MrgX1 antagonist: antagonists of human MrgX1 receptor | Q96LB2 | AID 588676 | hit rate 1.3% among 310,000 | MRGX1-HEK293 calcium flux, Fluo-4, BAM8-22 antagonism; active compounds read low | B-score at 10 µM;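 active = calcium-response B-score plate-corrected more than 3 library SD below zero, starting fluorescence within 5 deviations, no agonist response on first addition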;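 also: peak minus trough fluorescence over baseline after final BAM8-22 challenge near maximal dose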
RGS4 block: inhibitors of human RGS4; HEK293 M3R/RGS4 inducible, Fluo-4 calcium flux; active compounds read high; triggered by carbachol at its EC20; B-score at 10 µM; hit rate 0.45% among 310,000; AID 463165;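 active = B-score, a plate-corrected calcium signal, over three deviations above library mean, with baseline fluorescence within five deviations of library mean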;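 also: RGS4 expression induced by doxycycline in cells with stable M3 receptor; B-score is computed from the integrated fluorescence ratio over baseline after carbachol; higher B-score means a larger calcium signal and so more RGS4 inhibition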
Target sequence (P49798 whole entry, looked up): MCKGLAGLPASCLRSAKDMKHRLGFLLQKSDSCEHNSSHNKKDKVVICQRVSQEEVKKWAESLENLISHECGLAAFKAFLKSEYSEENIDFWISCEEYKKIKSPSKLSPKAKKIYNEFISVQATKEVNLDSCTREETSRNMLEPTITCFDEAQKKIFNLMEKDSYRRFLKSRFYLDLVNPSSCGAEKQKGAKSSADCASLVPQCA
RGS4 activ val: RGS4 activation, validation assay; shares compounds with RGS4 pot; HEK293 M3R/RGS4 inducible, carbachol calcium flux Fluo4; inhibition, % at 10 µM; hit rate 89% among 1,100;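 active = inhibition above 3 SD of the buffer control wells, cut at about 41% in these data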;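 also: signal is the integrated peak-minus-minimum Fluo4 fluorescence over baseline ratio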
M3R Ca counter: counter-screen for RGS4 activators: effect in non-induced cells | shares compounds with RGS4 pot | HEK293 M3R non-induced RGS4, Fluo4 calcium flux; after carbachol challenge at its EC90 | inhibition, % at 10 µM | hit rate 82% among 1,100;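 active = inhibition exceeding 3 SD of buffer-only control wells, cut at about 26% in these data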;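 also: percent drop in integrated peak-minus-baseline over baseline Fluo4 ratio after carbachol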
* = called active by the depositor; i = inactive; x = not tested or not shown.

SMILES	MrgX1 allo act	MrgX1 agonist	RGS4 pot	MrgX1 antagonist	RGS4 block	RGS4 activ val	M3R Ca counter
CCCc1nnc(NC(=O)CCC(=O)N2CCCCC2CC)s1 (configuration not stated)	i	i	-7.85*	i	i	0.0	0.0
O=C(NCCOc1ccc(F)cc1)c1ccccc1SCc1ccccc1	i	i	-7.71*	i	i	92.5*	73.8*
CCCc1ncc(C(O)(c2ccccc2)c2ccccc2)n1C	i	i	-11.6*	i	i	93.0*	81.3*
CCOP(=O)(OCC)C(Nc1ccccc1)c1ccco1 (configuration not stated)	i	i	i	i	i	x	x
CCCCCCCCCn1c2c(c(=N)c3c1CCC3)CCCC2	x	x	-11.3*	x	i	92.5*	95.3*
CC1CCN(CC(=O)Nc2ccc(S(=O)(=O)N3CCCCC3)cc2)CC1	i	i	i	i	i	x	x
CCc1ccc(-c2nnn(CCC#N)n2)cc1	i	i	i	i	i	x	x
C[C@@H]1C=C[C@](Cc2ccccc2)(C(=O)NCCc2c[nH]c3ccccc23)N1C(=O)c1ccccc1	i	i	i	i	i	x	x
COC(=O)c1ccc(-c2noc(CN3CCCCC3c3nccn3C)n2)cc1 (configuration not stated)	i	i	-10.1*	i	i	91.0*	68.3*
Cc1nc(N2CCN(c3ccccn3)CC2)c2c(C)c(C(=O)Nc3ccc(F)cc3F)sc2n1	i	i	-8.96*	i	i	80.5*	26.8*
OCCC1CN(C/C(Cl)=C/c2ccccc2)CCN1C1CCCC1 (configuration not stated)	i	i	-10.5*	i	i	70.5*	83.8*
O=C(C[n+]1ccccc1)N1c2ccccc2Sc2ccccc21	i	i	-11.5*	i	i	93.0*	95.8*
COc1ccnc(NCc2cccnc2)c1C#N	i	i	i	i	i	x	x
CS(=O)(=O)N1CCC(CO)(Cc2ccccc2C(F)(F)F)CC1	i	i	i	i	i	x	x
COc1ccc(C)cc1S(=O)(=O)N1CCN(C(=O)c2ncoc2-c2ccc(C)cc2)CC1	i	i	-8.18*	i	i	82.0*	31.8*
O=C(c1ccc(S(=O)(=O)N2CCCC2)cc1)N1CCCCC1	i	i	i	i	i	x	x
Cc1ccc(N2CCN(C(=O)c3cc(COc4c(C)cccc4C)on3)CC2)c(C)c1	i	i	-7.67*	i	i	70.0*	31.8*
CCc1ccc(NC(=O)c2sc3nc(C)nc(N4CCN(c5ccccn5)CC4)c3c2C)cc1	i	i	-8.48*	i	i	63.5*	83.8*
CC(=O)c1c(C)[nH]c(C(=O)OCCOc2ccccc2)c1C	i	i	i	i	i	x	x
Cc1nc2sc(C)c(C)c2c(=O)o1	i	i	-8.48*	i	i	0.0	0.0
CC(C)c1ccc(NC(=O)CCNS(=O)(=O)c2cccc3nsnc23)cc1	i	i	-8.02*	i	i	0.0	0.0
CCCCc1n[nH]c(=S)n1Cc1ccc(C)cc1	i	i	-8.26*	i	i	72.0*	29.3*
O=C(NC1CCCC1)c1nc2c(nnn2Cc2ccccc2Cl)c(=O)[nH]1	i	i	i	i	i	x	x
CCC(C)Nc1nc(OC(C(F)(F)F)C(F)(F)F)nc(OC(C(F)(F)F)C(F)(F)F)n1 (configuration not stated)	i	i	-7.88*	i	i	90.0*	52.8*
Cc1ccc(CCNC(=O)c2ccc(CS(=O)(=O)Cc3ccc(F)cc3)o2)cc1	i	i	i	i	i	x	x
SMILES	MrgX1 allo act	MrgX1 agonist	RGS4 pot	MrgX1 antagonist	RGS4 block	RGS4 activ val	M3R Ca counter
CCN(CCCNC(=O)CC1Oc2ccc(C)cc2NC1=O)Cc1ccccc1 (configuration not stated)	i	i	i	i	i	x	x
O=C(NC1CCCCC1)N1CCSC1=Nc1ccccc1	i	i	-8.17*	i	i	79.5*	42.8*
S=C(Nc1cccc(Cl)c1)NC1CC2CCCC(C1)N2C1CCCC1 (configuration not stated)	i	i	i	i	i	x	x
Fc1ccc(-c2cc(C(F)(F)F)nc(-n3cncn3)n2)cc1	i	i	i	i	i	x	x
N#Cc1ccccc1OCCCN1CCC(Cc2ccccc2)CC1	i	i	-8.72*	i	i	82.0*	38.8*
O=C1CCCN1CCCNCC(=O)N1c2ccccc2Sc2ccccc21	i	i	-9.37*	i	i	85.0*	54.8*
CCCCC(CC)C(=O)Oc1ccc(O)c(C(C)(C)C)c1 (configuration not stated)	i	i	-7.74*	i	i	92.5*	86.8*
COc1ccc(CNC(=O)c2ccc3c(c2)NC(=O)C(C)S3)cc1 (configuration not stated)	i	i	i	i	i	x	x
CC(=O)Nc1ccc(N2C(=O)CC(N3CCSCC3)C2=O)cc1 (configuration not stated)	i	i	i	i	i	x	x
Cc1[nH]nc2c1C(c1ccc(F)cc1)C1=C(CC(C)(C)CC1=O)N2 (configuration not stated)	i	i	-9.67*	i	i	0.0	0.0
CCc1[nH]nc2c1C1(C(=O)N(Cc3ccccc3)c3ccccc31)C(C#N)=C(N)O2 (configuration not stated)	i	i	i	i	i	x	x
C=CCc1cccc2cc(C(=O)NC)c(=O)oc12	i	i	i	i	i	x	x
COC(=O)c1ccccc1N(C)S(C)(=O)=O	i	i	i	i	i	x	x
COc1ccc(-c2csc3ncnc(N4CCN(c5ccccc5Cl)CC4)c23)cc1	i	i	-8.57*	i	i	75.5*	83.8*
COc1ccc(C(=O)NC(=S)NNC(=O)c2ccc3ccccc3n2)cc1	i	i	i	i	i	x	x
CCOc1ccc(Br)cc1C1C(C(=O)OC)=C(N)Oc2cc(N(C)C)ccc21 (configuration not stated)	i	i	-9.21*	i	i	92.0*	68.8*
CCOC(=O)CC1CCCCN1Cc1cn(C)nc1-c1ccc2c(c1)OCCO2 (configuration not stated)	i	i	i	i	i	x	x
COc1ccc(/C=N/NC(=O)c2nc(Cl)c(Cl)c(N)c2Cl)cc1COc1ccccc1F	i	i	i	i	i	x	x

Screens: PubChem BioAssay, Johns Hopkins Ion Channel Center
